Results on 37 sequences are retold here after the array DNA melting data of Ke et al. (doi:10.1101/2024.01.08.574731).

The nature of data set [1]: folding enthalpy; higher = less favourable; fluorescence melt of hairpins on a sequencing array, two-state fit. Conditions: sodium 0.088 M. The method in brief:
(§1)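 Melting temperature and folding enthalpy were obtained by bootstrapped two-state fitting. Fits used Cy3 fluorescence of library hairpins with annealed Cy3 and quencher oligos on a sequenced MiSeq flow cell, imaged in 50 mM Na-HEPES pH 8.0, 25 mM NaCl in 2.5 °C steps up to 60 °C and normalised to pre-quench Cy3 and control constructs. Four replicates were combined by inverse-variance weighting, and fitted temperatures were raised by 9.35 °C to match UV melts.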

Data set [2] in a line: melting temperature; fluorescence melt of hairpins on a sequencing array, two-state fit, raised by 9.35 °C to match UV melts. Conditions: sodium 0.088 M. The method in brief:
as §1

For GATGAGGCGAAAGCCATC (((..(((....)))))), the folding enthalpy in data set [1] is -13.1 kcal/mol. Moreover, the Tm in data set [2] was 36.3 °C.
In the same order, the values of GATGAGGGAAACCTTGTC ((..(((....)))..)) are -15.3 kcal/mol and 28.1 °C.
In the case of GATGATACGAAAGTAATC (((..(((....)))))), the folding enthalpy in data set [1] was -16.5 kcal/mol. In data set [2], the Tm is 27.5 °C.
In the same order, the values of GATGATGGAAACATTATC (((.(((....))).))) are -30.4 kcal/mol and 35.5 °C.
As to GATGATGGAAACATTGTC ((..(((....)))..)), the folding enthalpy in data set [1] is -27.9 kcal/mol. In addition, the Tm in data set [2] turned out to be 28.8 °C.
Taken in the same sequence, the figures for GATGATGGAAACGTCATC (((((.(....).))))) were -29.8 kcal/mol and 46.7 °C.
Take GATGCACGAAAGTGGATC (((.(((....))).))): the folding enthalpy in data set [1] is -37.5 kcal/mol. For the same sequence, the Tm in data set [2] worked out at 54.9 °C.
With GATGCCACGAAAGTGATC (((..(((....)))))), in data set [1], the folding enthalpy is -9.92 kcal/mol. Moreover, in data set [2], the Tm is 20.2 °C.
In the same order, the values of GATGCCCCGAAAGGGATC (((..(((....)))))) are -10.3 kcal/mol and 32.5 °C.
Taken in the same sequence, the figures for GATGCCGAAAGGCAATC ((((((....))).))) were -13.8 kcal/mol and 53 °C.
In the same order, the values of GATGCCGAAAGGCCAATC ((((((....)))..))) are -8.85 kcal/mol and 29.4 °C.
Regarding GATGCGCGAAAGCGTATC (((.(((....))).))), in data set [1], the folding enthalpy was -27.8 kcal/mol. In data set [2], the Tm stood at 63 °C.
Taken in the same sequence, the figures for GATGCGGAAACGCATC ((((((....)))))) were -31.3 kcal/mol and 68.2 °C.
In the same order, the values of GATGCGGCGAAAGCCATC (((..(((....)))))) are -11.6 kcal/mol and 29.2 °C.
As to GATGCGGGAAACTGCATC (((((.(....).))))), in data set [1], the folding enthalpy was -42.6 kcal/mol. Further, the Tm in data set [2] came out at 54.7 °C.
Taken in the same sequence, the figures for GATGCTGCGAAAGCAATC (((..(((....)))))) were -9.87 kcal/mol and 29.3 °C.
As for GATGCTGGAAACAACATC ((((.((....)).)))), the folding enthalpy in data set [1] was -31.4 kcal/mol. The Tm in data set [2] stood at 36.2 °C.
In the same order, the values of GATGCTGGAAACAGTATC (((.(((....))).))) are -33.8 kcal/mol and 47 °C.
In the same order, the values of GATGCTGGAAACGGTATC (((.(.(....).).))) are -22.8 kcal/mol and 31.2 °C.
In the same order, the values of GATGGACGAAAGTCATC (((.(((....)))))) are -17.9 kcal/mol and 45.7 °C.
As to GATGGAGCGAAAGCTATC (((..(((....)))))), in data set [1], the folding enthalpy was -10.5 kcal/mol. In addition, the Tm in data set [2] was determined as 30.2 °C.
On to GATGGCGAAAGCCGTATC ((((((....)))..))), for which the folding enthalpy in data set [1] was -6.56 kcal/mol. The Tm in data set [2] is 43.8 °C.
In the same order, the values of GATGGCGAAAGCCTGATC ((((((....)))..))) are -11 kcal/mol and 33.6 °C.
Taken in the same sequence, the figures for GATGGCGGAAACACCACC (.(((.(....).))).) were -14.8 kcal/mol and 30.2 °C.
Taken in the same sequence, the figures for GATGGCGGAAACGCCGTC ((.((((....)))).)) were -21.4 kcal/mol and 58.3 °C.
Turning to GATGGCGGAAACGCTGTC ((..(((....)))..)), the folding enthalpy in data set [1] is -17.1 kcal/mol. Also, the Tm in data set [2] came out at 44 °C.
Taken in the same sequence, the figures for GATGGCGGAAACGTCATC ((((.((....)).)))) were -43.7 kcal/mol and 55.3 °C.
Taken in the same sequence, the figures for GATGGGCCGAAAGGCATC (((..(((....)))))) were -9.87 kcal/mol and 34.8 °C.
In the same order, the values of GATGGGGGAAACCCCGTC ((.((((....)))).)) are -24.7 kcal/mol and 52.7 °C.
In the case of GATGGGGGAAACCCTGTC ((..(((....)))..)), the folding enthalpy in data set [1] was -22.5 kcal/mol. The Tm in data set [2] amounted to 33.2 °C.
Taken in the same sequence, the figures for GATGGTGGAAACACCATC (((((((....))))))) were -39.4 kcal/mol and 65.1 °C.
Taken in the same sequence, the figures for GATGTACGAAAGTAGATC (((.(((....))).))) were -30.5 kcal/mol and 44 °C.
Taken in the same sequence, the figures for GATGTCCGAAAGGATATC (((.(((....))).))) were -35.6 kcal/mol and 52.3 °C.
GATGTCGAAAGACATC ((((((....)))))): the folding enthalpy in data set [1] was -36.3 kcal/mol. Moreover, the Tm in data set [2] is 66.3 °C.
In the same order, the values of GATGTCGGAAACGACACC (.(((((....))))).) are -11.4 kcal/mol and 40.4 °C.
Taken in the same sequence, the figures for GATGTGCCGAAAGGCATC (((..(((....)))))) were -8.04 kcal/mol and 36.1 °C.
Taken in the same sequence, the figures for GATGTGGCGAAAGCCATC (((..(((....)))))) were -8.76 kcal/mol and 38.5 °C.
